# Results as given in ChEMBL document CHEMBL1944502, “Efficient synthesis and anti-enteroviral activity of 9-arylpurines” (Eur J Med Chem, 2012).
# Assays:
# [1] = Antiviral activity against Coxsackievirus B3 Nancy infected in african green monkey Vero cells assessed as inhibition of virus-induced cell death after 3 days by spectrophotometry based MTS/PMS assay; type: functional, Coxsackievirus B3 (strain Nancy); settings: Enterovirus B, 72 h
# Procedure, shortened: (§1)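 Infected cells in 96-well plates received serial compound dilutions plus 100 CCID50 of virus. They were incubated 3 days, until full CPE appeared in untreated virus controls, at 37 °C (35 °C for rhinovirus 14). Viability was read by MTS/PMS at OD 498 nm and converted to % of controls. EC50 was obtained by linear interpolation. Runs were at least triplicate, with microscopic confirmation.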
# Vero [2] = test: Cytotoxicity against Coxsackievirus B3 Nancy infected African green monkey Vero cells assessed as change in cell morphology at EC50 after 3 days by microscopic analysis; type: cell-based; settings: chlorocebus sabaeus, 72 h
# Procedure, shortened: (§2)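 Infected, compound-treated wells were inspected microscopically after the 3-day antiviral incubation. The check looked for virus-induced CPE and for compound-induced alteration of cell morphology, compared with uninfected, untreated control cells.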
# [3] = Cytotoxicity against African green monkey Vero cells after 3 days by spectrophotometry based MTS/PMS assay; type: cell-based; settings: chlorocebus sabaeus
# Procedure, shortened: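 Uninfected Vero cultures were handled as in the antiviral set-up: serial compound dilutions for 3 days. Overall metabolism was read by MTS/PMS, and raw values were converted to % of controls. CC50 (50% inhibition of cell metabolism) was obtained by linear interpolation. Each experiment was repeated at least three times.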
# rhinovirus B14 = test: Antiviral activity against Human rhinovirus 14 infected in human HeLa cells assessed as inhibition of virus-induced cytopathogenicity after 3 days by spectrophotometry based MTS/PMS assay; type: functional, organism-based; settings: Rhinovirus B, 72 h; procedure, shortened: as §1
# Poliovirus 1 = test: Antiviral activity against Poliovirus type 1 Sabin infected in BGM cells assessed as inhibition of virus-induced cell death after 3 days by spectrophotometry based MTS/PMS assay; type: functional; settings: Enterovirus C, 72 h
# Vero [4] = test: Cytotoxicity against Coxsackievirus B4 E2 Edwards infected african green monkey Vero cells assessed as change in cell morphology at EC50 after 3 days by microscopic analysis; type: cell-based; settings: chlorocebus sabaeus, 72 h; procedure, shortened: as §2
# [5] = Antiviral activity against drug-resistant Coxsackievirus B3 Nancy infected in african green monkey Vero cells assessed as inhibition of virus-induced cell death after 3 days by spectrophotometry based MTS/PMS assay; type: functional, Coxsackievirus B3 (strain Nancy); settings: Enterovirus B, 72 h
# [6] = Antiviral activity against Echovirus 11 Gregory infected in BGM cells assessed as inhibition of virus-induced cell death after 3 days by spectrophotometry based MTS/PMS assay; type: functional, Echovirus 11 (strain Gregory); settings: Enterovirus B, 72 h; procedure, shortened: as §1
# Coxsackievirus B4 = test: Antiviral activity against Coxsackievirus B4 E2 Edwards infected in african green monkey Vero cells assessed as inhibition of virus-induced cytopathogenicity after 3 days by spectrophotometry based MTS/PMS assay; type: functional, organism-based; settings: Enterovirus B, 72 h; procedure, shortened: as §1
# [7] = Cytotoxicity against Echovirus 11 Gregory infected BGM cells assessed as change in cell morphology at EC50 after 3 days by microscopic analysis; type: cell-based; settings: chlorocebus aethiops, 72 h; procedure, shortened: as §2
# [8] = Antiviral activity against Enterovirus 71 BRCR infected in human RD cells assessed as inhibition of virus-induced cell death after 3 days by spectrophotometry based MTS/PMS assay; type: functional, Human enterovirus 71 (strain BRCR); settings: Enterovirus A, 72 h; procedure, shortened: as §1
SMILES,EC50 [1] [µM],EC90 [1] [µM],Activity (Vero [2]),CC50 at 72 h [3] [µM],EC50 (rhinovirus B14) [µM],EC50 (Poliovirus 1) [µM],Activity (Vero [4]),EC50 [5] [µM],EC50 [6] [µM],EC50 (Coxsackievirus B4) [µM],Activity [7],EC50 [8] [µM]
Cc1nc(Cl)c2ncn(-c3cccc(N(C)C)c3)c2n1,12,28,Non-toxic,> 100,,,,,,,,
CC(=O)Nc1cccc(-n2cnc3c(Cl)nc(C)nc32)c1,11.8,17.5,Non-toxic,> 200,,,,,,,,
CCN(C(C)=O)c1cccc(-n2cnc3c(Cl)nc(C)nc32)c1,6.1,10.9,Non-toxic,> 200,,,,,,,,
CCN(CC)c1cccc(-n2cnc3c(Cl)ncnc32)c1,15,23,Non-toxic,> 100,,,,,,,,
CC(=O)c1cccc(-n2cnc3c(Cl)ncnc32)c1,,,Non-toxic,> 100,> 100,> 100,Non-toxic,> 100,21.6,28.8,,
CC(=O)N(C)c1cccc(-n2cnc3c(Cl)nc(C)nc32)c1,6.1,8.3,Non-toxic,307,> 100,> 158,Non-toxic,> 50,20,13,Non-toxic,> 158
Cc1nc(Cl)c2nc(OC(=O)Oc3ccccc3)n(-c3cccc(N(C)C)c3)c2n1,13.6,14.8,,75.9,,,,,,,,
CCN(CC)c1cccc(-n2cnc3c(Cl)nc(C)nc32)c1,10,15,Non-toxic,> 100,,,,,,,,
Cc1nc(Cl)c2ncn(-c3cccc(C(C)(C)O)c3)c2n1,,,Non-toxic,> 100,,,,,,,,
CC(=O)N(C)c1cccc(-n2cnc3c(Cl)ncnc32)c1,7.8,,Non-toxic,> 100,,,,,,,,
Cc1nc(Cl)c2ncn(-c3ccc(N(C)C)cc3)c2n1,11,,Non-toxic,> 100,,,,,,,,
Cc1nc(Cl)c2[nH]c(=O)n(-c3cccc(N(C)C)c3)c2n1,10,15,Non-toxic,> 100,,,,,,,,
Cc1nc(Cl)c2[nH]c(=O)n(-c3cccc(N4CCOC4=O)c3)c2n1,25.4,33.5,Non-toxic,> 200,,,,,,,,
CC(C)S(=O)(=O)n1c(N)nc2ccc(/C(=N/O)c3ccccc3)cc21 [ENVIROXIME],,,Non-toxic,> 100,,,,1.3,,,,
Fc1cccc(F)c1[C@@H]1SCc2nc3cc(C(F)(F)F)ccc3n21,,,Non-toxic,> 100,,,,,,,,
CN(C)c1ccc(-n2cnc3c(Cl)ncnc32)cc1,6.3,,Non-toxic,> 100,,,,,,,,
CC(=O)N(CC1CC1)c1cccc(-n2cnc3c(Cl)nc(C)nc32)c1,34.5,52.3,Non-toxic,> 200,,,,,,,,
CC(=O)Nc1cccc(-n2cnc3c(Cl)ncnc32)c1,18.5,24.2,,> 174,> 100,> 174,Non-toxic,> 50,20.8,12.1,Non-toxic,> 174
O=C1OCCN1c1cccc(-n2c(=O)[nH]c3c(Cl)ncnc32)c1,8.9,15.3,Non-toxic,> 200,> 100,> 151,Non-toxic,,86.9,24.1,,> 151
CC(=O)c1cccc(-n2c(=O)[nH]c3c(Cl)nc(C)nc32)c1,,,Non-toxic,> 100,,,,,,,,
CN(C)c1cccc(-n2c(=O)[nH]c3c(Cl)ncnc32)c1,16,26,Non-toxic,> 100,,,,,,,,
O=C1OCCN1c1cccc(-n2cnc3c(Cl)ncnc32)c1,33.7,47.5,Non-toxic,> 200,,,,,,,,
CN(C)c1cccc(-n2cnc3c(Cl)ncnc32)c1,3.8,5,Non-toxic,> 100,> 100,> 100,Non-toxic,> 100,12.5,6.9,,> 100
Cc1nc(Cl)c2c(n1)n(-c1cccc(N(C)C)c1)c(=O)n2C,11.3,18.2,Non-toxic,> 200,,,,,,,,
CCOc1ncnc2c1ncn2-c1cccc(NCCO)c1,> 200,> 200,,> 200,,,,,,,,
Cc1nc(Cl)c2ncn(-c3cccc(N4CCOC4=O)c3)c2n1,10.6,15.6,Non-toxic,> 200,,,,,,,,
CCOC(=O)Oc1nc2c(Cl)nc(C)nc2n1-c1cccc(N(C)C)c1,12.6,19.9,Non-toxic,131,,,,,,,,
